Measured values: ChEMBL document CHEMBL5532647, “Design, synthesis, ADME and biological evaluation of benzylpiperidine and benzylpiperazine derivatives as novel reversible monoacylglycerol lipase (MAGL) inhibitors” (Eur J Med Chem, 2024)
Calls of active or inactive are those of the source. The calls are words filed in the database; no cut-off is given here.

Key:
[1] = target: T1, Monoglyceride lipase (Homo sapiens) (UniProt Q99685); experiment: Reversible inhibition of human recombinant MAGL using 4-nitrophenylacetate as substrate preincubated with compound for 60 mins followed by substrate addition and measured after 30 mins by microplate reader analysis; conditions: time 90.0 min
T1 sequence (whole entry): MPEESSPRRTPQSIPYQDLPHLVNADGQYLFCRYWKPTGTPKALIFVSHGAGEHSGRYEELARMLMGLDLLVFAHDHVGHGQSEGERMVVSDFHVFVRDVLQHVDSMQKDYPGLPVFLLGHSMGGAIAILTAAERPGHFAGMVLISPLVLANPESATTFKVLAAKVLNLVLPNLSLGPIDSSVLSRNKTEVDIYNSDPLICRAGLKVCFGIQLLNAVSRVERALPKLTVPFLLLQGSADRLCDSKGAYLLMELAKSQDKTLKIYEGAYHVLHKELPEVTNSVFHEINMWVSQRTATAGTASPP
In short: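 Human recombinant MAGL (11 ng/well) in Tris pH 7.2 buffer with EDTA and BSA, preincubated with compound for 0, 30 or 60 min at room temperature. Reaction then started with 4-NPA 500 μM (solution added). Absorbance at 405 nm after 30 min. IC50 from triplicates of two independent experiments.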

[2] = target: T1, Monoglyceride lipase (Homo sapiens); experiment: Reversible inhibition of human recombinant MAGL using 4-nitrophenylacetate as substrate at 8 nM incubated for 15 mins by microplate reader analysis
In short: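 Human recombinant MAGL (880 ng in Tris buffer, pH 7.2) incubated 60 min at room temperature with compound at 320 nM in the mixture, then diluted 40-fold in buffer. After 15 min, reaction started with 4-NPA 500 μM (stock added). Activity read at 405 nm after 30 min. Undiluted comparison run at 320 nM and 8 nM.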

Monoglyceride lipase = target: T2, Monoglyceride lipase (Homo sapiens, UniProt Q99685); experiment: Reversible inhibition of MAGL in human U-937 cells using 2-oleoylglycerol as substrate preincubated with compound for 30 mins followed by substrate addition and measured after 5 mins; assay type: cell-based
T2 sequence (Q99685 whole entry): T1 sequence (whole entry)
In short: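 Intact U937 cells co-incubated with compound for 30 min. Then 10 μM 2-oleoylglycerol plus 1.0 nM [3H]2-OG tracer added for a further 5 min at 37 °C. JZL-184 (1 μM) served as full-inhibition control. Two independent experiments in triplicate. IC50 given as mean (95% CI).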

[3] = target: T3, Lysophosphatidylserine lipase ABHD12 (Homo sapiens) (UniProt Q8N2K0); experiment: Inhibition of human ABHD12 transfected in HEK293 cells at 10 uM preincubated with compound for 30 mins followed by 2-OG addition and measured after 5 mins by liquid scintillation spectroscopy; assay type: cell-based; conditions: time 35.0 min
T3 sequence (whole entry): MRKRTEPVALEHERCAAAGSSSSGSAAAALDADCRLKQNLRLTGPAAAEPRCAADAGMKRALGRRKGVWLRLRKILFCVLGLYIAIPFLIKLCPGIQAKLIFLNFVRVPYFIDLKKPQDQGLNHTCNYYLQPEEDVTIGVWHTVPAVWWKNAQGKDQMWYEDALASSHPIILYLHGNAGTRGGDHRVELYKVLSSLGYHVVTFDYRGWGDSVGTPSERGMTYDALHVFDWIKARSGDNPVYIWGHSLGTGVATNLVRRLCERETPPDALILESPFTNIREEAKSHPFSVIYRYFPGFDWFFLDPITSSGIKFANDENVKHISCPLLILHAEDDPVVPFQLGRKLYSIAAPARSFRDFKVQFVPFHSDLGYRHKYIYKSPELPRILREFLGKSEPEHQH
In short: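 Homogenates (40 μg) of HEK293 cells stably transfected with hABHD6 or hABHD12. Compound 10 μM preincubated 30 min at 37 °C, 500 rpm, in Tris/EDTA buffer with 0.1% fatty acid-free BSA, pH 7.6. Controls: WWL70 10 μM or THL 20 μM; DMSO vehicle. 2-OG 10 μM added for 5 min at 37 °C. Stopped with ice-cold CHCl3:MeOH; aqueous phase counted. No-enzyme blanks used; non-transfected HEK293 hydrolysis subtracted.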

[4] = target: T4, Fatty-acid amide hydrolase 1 (Mus musculus) (UniProt O08914); experiment: Inhibition of mouse brain FAAH at 10 uM incubated with compound for 25 mins by TAMRA-FP probe based SDS-PAGE analysis; assay type: tissue-based
T4 sequence (whole entry): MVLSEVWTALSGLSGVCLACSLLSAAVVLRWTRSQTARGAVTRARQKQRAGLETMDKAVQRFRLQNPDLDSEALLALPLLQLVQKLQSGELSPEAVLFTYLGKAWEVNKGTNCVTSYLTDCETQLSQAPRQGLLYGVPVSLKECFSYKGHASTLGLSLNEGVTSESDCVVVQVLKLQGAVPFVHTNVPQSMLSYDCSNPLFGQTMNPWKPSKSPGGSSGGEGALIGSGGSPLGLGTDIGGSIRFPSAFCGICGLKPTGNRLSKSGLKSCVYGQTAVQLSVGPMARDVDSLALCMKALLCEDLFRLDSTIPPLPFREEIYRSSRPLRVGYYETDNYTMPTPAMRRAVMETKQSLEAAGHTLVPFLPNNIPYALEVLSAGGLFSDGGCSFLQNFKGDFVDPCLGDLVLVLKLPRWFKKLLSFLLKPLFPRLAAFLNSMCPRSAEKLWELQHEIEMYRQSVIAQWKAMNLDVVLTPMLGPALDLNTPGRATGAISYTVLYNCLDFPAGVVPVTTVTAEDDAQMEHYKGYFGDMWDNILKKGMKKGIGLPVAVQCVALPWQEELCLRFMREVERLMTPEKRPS
In short: (§1)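 Mouse brain membranes (2 mg/mL final, in PBS) preincubated 25 min at 25 °C with test compound (10 μM final) or DMSO vehicle. Controls: JZL-184, URB597 4 μM, WWL70 10 μM, THL, MAFP 5 μM. TAMRA-FP 125 nM final added for 5 min at 25 °C. Reaction stopped with Laemmli buffer, 3 min at 25 °C then 10 min at 90 °C. Separation by 10% SDS-PAGE, fluorescence scanning, three independent experiments.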

[5] = target: T5, Monoacylglycerol lipase ABHD6 (Mus musculus) (UniProt Q8R2Y0); experiment: Inhibition of mouse brain ABHD6 at 10 uM incubated with compound for 25 mins by TAMRA-FP probe based SDS-PAGE analysis; assay type: tissue-based; in short: as §1
T5 sequence (whole entry): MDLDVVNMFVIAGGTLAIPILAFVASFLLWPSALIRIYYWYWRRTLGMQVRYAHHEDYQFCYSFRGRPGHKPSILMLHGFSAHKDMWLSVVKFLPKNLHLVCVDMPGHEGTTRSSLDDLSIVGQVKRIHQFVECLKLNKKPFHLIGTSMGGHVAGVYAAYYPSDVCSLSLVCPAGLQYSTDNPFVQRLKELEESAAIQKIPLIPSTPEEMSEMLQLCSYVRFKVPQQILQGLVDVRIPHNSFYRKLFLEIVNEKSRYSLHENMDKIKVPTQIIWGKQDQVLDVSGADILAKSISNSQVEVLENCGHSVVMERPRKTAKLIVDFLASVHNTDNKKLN

SMILES	inhibition [1]	inhibition [2]	IC50 (Monoglyceride lipase) [nM]	inhibition [3]	inhibition [4]	inhibition [5]
O=C(c1cc(O)ccc1F)N1CCC(Cc2cccc(Sc3cc(C(F)(F)F)ccn3)c2)CC1	Active	Active	199	inactive	inactive	inactive
O=C(c1cc(O)ccc1F)N1CCN(Cc2cccc(Sc3cc(C(F)(F)F)ccn3)c2)CC1	Active	Active	489	inactive	inactive	inactive
O=C(c1cccc(O)c1)N1CCC(Cc2ccc(F)c(Sc3cc(C(F)(F)F)ccn3)c2)CC1	Active	Active	193	inactive	inactive	inactive
O=C(c1cccc(O)c1)N1CCC(Cc2cccc(Sc3cc(C(F)(F)F)ccn3)c2)CC1	Active	Active	197	inactive	inactive	inactive
